Assay outcomes as filed in PubChem BioAssay.
In the library only some 2% were active in any assay of this set; here they are far more common.
CHRM5 antagonist – blocks acetylcholine activation of human M5 receptor; P08912; CHO-hM5 cells, Fluo-8 calcium fluorescence, ACh EC80; inhibition, % at 3 µM; 0.59% of 360,000 active;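 active = inhibition above a per-plate cutoff, the mean of that plate's test compounds plus 3 SD, cut at about 27% in these data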
Target sequence (P08912 whole entry, looked up): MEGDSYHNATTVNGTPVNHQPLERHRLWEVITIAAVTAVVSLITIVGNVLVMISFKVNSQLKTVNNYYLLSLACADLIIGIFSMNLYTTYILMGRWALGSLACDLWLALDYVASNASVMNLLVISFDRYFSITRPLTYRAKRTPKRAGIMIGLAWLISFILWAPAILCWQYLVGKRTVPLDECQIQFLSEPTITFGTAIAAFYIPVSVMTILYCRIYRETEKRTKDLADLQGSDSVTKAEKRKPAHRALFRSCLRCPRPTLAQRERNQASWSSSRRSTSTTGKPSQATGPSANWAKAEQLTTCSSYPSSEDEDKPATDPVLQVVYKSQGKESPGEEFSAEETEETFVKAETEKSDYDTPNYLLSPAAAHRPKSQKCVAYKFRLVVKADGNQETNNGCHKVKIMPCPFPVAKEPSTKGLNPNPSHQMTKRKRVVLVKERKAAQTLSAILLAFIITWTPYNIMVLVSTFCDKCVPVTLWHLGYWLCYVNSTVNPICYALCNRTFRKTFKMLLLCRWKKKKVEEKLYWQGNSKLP
M1 ag – activates human CHRM1 receptor | activation, % at 3 µM | CHO-K1 hM1, Fluo-8 calcium fluorescence, agonist mode; 0% DMSO, 100% acetylcholine EC100 | 0.33% of 360,000 active;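 active = activation above the run's mean compound activation plus 3 SD, cut at about 16% in these data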;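 also: peak over basal fluorescence ratio within a 140 s kinetic read after compound addition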
CHRM1 PAM – human CHRM1 positive allosteric modulation; P11229; CHO-K1 hM1, Fluo-8 calcium fluorescence, ACh EC20; 0% = ACh EC20, 100% = maximal ACh; activation, % at 3 µM; 0.088% of 360,000 active; in the data active = activation above about 19%, passing the limit was not always enough
CHRM5 agonist – agonists of human muscarinic M5 receptor (CHRM5); P08912; CHO-K1 hM5 cells, Fluo-8 calcium fluorescence; 0% DMSO wells, 100% maximal acetylcholine response; activation, % at 3 µM; 0.19% of 360,000 active; AID 624037;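 active = activation above the run's mean over test compounds plus 3 SD, cut at about 23% in these data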;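 also: signal is peak over basal fluorescence ratio across the kinetic read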
M5 PAM – CHRM5 positive allosteric modulation; 0.3% of 360,000 active; activation, % at 3 µM; CHO-K1 hM5, Fluo-8 calcium, ACh EC20 PAM; 0% = ACh EC20, 100% = ACh EC100; P08912;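 active = activation above the run cutoff, the mean activation of all test compounds plus 3 SD, cut at about 18% in these data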
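System – CHO-K1 hM5 cells · Compound – 3 µM, single dose · Incubation – compound preincubation 140 s before EC20 acetylcholine addition · Technique – Fluo-8 calcium fluorescence · Measure – Max/basal fluorescence ratio as % of EC20–EC100 ACh window · Benchmarks – low control EC20 acetylcholine (0%), high control EC100 acetylcholine (100%) · Replication – singlicate, one well per test compound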
CHRM1 antagonist – human CHRM1 antagonism | P11229 | CHO-K1 hM1, Fluo-8 calcium fluorescence, ACh EC80 antagonist | inhibition, % at 3 µM | 1.3% of 360,000 active | AID 588852;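 active = percent inhibition above its own plate's cutoff, namely the mean of that plate's compound wells plus 3 SD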;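 also: peak over basal fluorescence ratio during 140 s after agonist addition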
Numbers stand for hits; i = inactive; nt = no result shown.

SMILES	CHRM5 antagonist	M1 ag	CHRM1 PAM	CHRM5 agonist	M5 PAM	CHRM1 antagonist
CC(C)C[C@@H]1COc2cccc(N3CCN(C)CC3)c2S(=O)(=O)N1	99	nt	nt	i	i	nt
Cc1ccc(C(O)(C(=O)OC(C)C)C(O)c2ccccc2)cc1 (centres undefined)	i	nt	nt	i	i	nt
Oc1cc(Cl)c(Cl)c(Cl)c1Cl	i	i	i	i	i	i
COc1ccc(C(=O)C2CCCN(CC3CCCCC3)C2)cc1OC (centres undefined)	i	i	i	i	i	78
CC12C=CC(=O)CC1CCC1C2CCC2(C)C(O)C(O)CC12 (centres undefined)	35	i	i	i	i	i
ClCCN(CCCl)c1ccc(-n2cnc3c(Cl)ncnc32)cc1	i	i	i	i	i	i
O=C(NC(=S)N1CC1)c1ccccc1	i	i	i	i	i	i
Cc1cc(Br)cn2c(CC(=O)N3CCCCC3)c(-c3ccc(F)cc3)nc12	i	nt	nt	i	i	nt
O=[N+]([O-])c1cccnc1N1CCCNCC1	i	i	i	i	i	48
CCOc1ccc(-c2c(C)n(-c3ccc(OCC)cc3)c3[n+]2CCCCC3)cc1	35	i	i	i	i	i
C=CCC1(Nc2ccccc2)CC(C)N(C)CC1C (centres undefined)	52	i	i	i	i	97
Cc1[nH]c2ccccc2c1CCCNC1CCCCC1	i	i	i	i	i	i
CC(C)(C)NC(=S)N1Cc2ccccc2-n2nncc2C1	i	i	i	i	i	i
CCOC(=O)C1(CCc2ccccc2)CCN(C2CCSCC2)CC1	i	i	i	i	i	52
O=[N+]([O-])c1ccc(N2CCCCCC2)c2nonc12	58	145	i	545	i	53
Cc1ccc(CN2CCC3CCC(C3)C2)c(O)c1 (centres undefined)	i	i	i	i	i	i
CCOC(=O)C1(CCCc2ccccc2)CCN(C2CCCC2)CC1	i	i	i	i	i	i
c1ccc(C2(NC3=NCCO3)CCCCC2)cc1	i	i	i	i	i	i
S=P(NCCSCc1ccccc1)(N1CC1)N1CC1	i	i	i	i	i	i
CC(=O)c1cn(Cc2ccc(C#N)cc2)c2ccccc12	42	i	i	i	i	i
COc1ccc(CN2C(=O)NC(=O)/C(=C/c3ccoc3)C2=O)cc1	i	i	i	29	i	i
c1ccc(-c2cc(-c3ccccc3)[n+](-c3ccccc3)c(-c3ccccc3)c2)cc1	48	i	i	i	i	43
O=C(Nc1ccccc1F)OC1CN2CCC1CC2 (centres undefined)	i	i	i	i	i	i
CC(C)Nc1ccc(Nc2ccccc2)cc1	i	i	i	i	i	53
Clc1ccc(CNC2CN3CCC2CC3)cc1 (centres undefined)	i	i	i	i	i	i
SMILES	CHRM5 antagonist	M1 ag	CHRM1 PAM	CHRM5 agonist	M5 PAM	CHRM1 antagonist
O=C1NC(=S)SC1=Cc1ccc(N(CCCl)CCCl)cc1	i	i	i	i	i	i
CN1/C(=C\C=C2C(=O)NC(=S)NC2=O)C(C)(C)c2ccccc21	i	63	i	104	i	27
Cc1cc(C(=O)OC(C)C(=O)Nc2ccccc2)c(C)n1C1CC1 (centres undefined)	i	i	i	i	i	i
N#CC1c2ccccc2-n2nncc2CN1C(=O)CCc1ccccc1 (centres undefined)	i	i	i	i	i	i
Cc1[nH]c2ccccc2c1CCN	i	i	i	i	19	i
CS(=O)(=O)c1ccc(C2=C(CNC(=O)c3nccs3)[C@H]3CC[C@@H](C2)N3Cc2ccco2)cc1	i	i	i	i	i	i
O=c1cc(C(F)(F)F)c2cc3c4c(c2o1)CCCN4CCC3	52	120	i	71	i	67
O=C1NC(=O)C(C2CCCCCC2)C(=O)N1	i	i	26	i	i	i
CN1OC[C@@H]2CN[C@H](c3ccc(Br)cc3)C[C@@H]21	i	i	i	i	i	i
N#CC1c2ccccc2-n2nncc2CN1C(=O)c1ccccc1F (centres undefined)	i	i	i	i	i	i
CN1C(=O)C(O)N=C(c2ccccc2)c2ccccc21 (centres undefined)	i	i	i	i	i	38
Fc1ccccc1CNC1CN2CCC1CC2 (centres undefined)	i	i	i	i	i	45
COc1ccccc1OCC#CCN1CCOCC1	i	i	i	i	i	i
Cc1ccc(-c2cc(-c3ccc(C)cc3)[n+](-c3ccccc3)c(-c3ccc(C)cc3)c2)cc1	31	i	i	i	i	51
COc1ccccc1OCC#CCN1CCCCCC1	i	i	i	i	i	33
O=P(Nc1cccc(Cl)c1)(Oc1ccccc1)Oc1ccccc1	i	i	i	i	i	i
N=c1sccn1Cc1ccccc1F	i	17	i	i	i	i
O=C(Cc1ccccc1)N1CCN(Cc2ccc([N+](=O)[O-])cc2)CC1	i	i	i	i	i	i
Cc1ncc2n1-c1ccc(Cl)cc1C(c1ccccc1F)=NC2	i	i	i	i	i	i
Cc1ccc(CN2CCN(Cc3ccccc3F)CC2)cc1	i	i	i	i	26	i
COC(=O)[C@@H]1N=C(c2ccc(OC)cc2)O[C@]12C(=O)N(C)c1cccc(Cl)c12	i	nt	nt	i	i	nt
CN1CCc2nc(N)c(C#N)c(-c3ccccc3)c2C1	i	i	i	i	i	34
CCCCn1nnnc1C(CCSC)N1CCC2(CC1)C(=O)NCN2c1ccccc1 (centres undefined)	i	i	i	i	i	i
C=CCn1c(O)c(C=NCCN2CCNCC2)c(=O)[nH]c1=O	i	i	i	i	i	i
c1ccc2c(c1)CN(Cc1ccc3c(c1)OCO3)Cc1cnnn1-2	i	i	i	i	i	i
O=C(N/N=C/C1C(=O)NC(=S)N(c2ccccc2)C1=O)c1cc(Br)c(O)c(Br)c1 (centres undefined)	30	i	i	i	i	i
COc1ccc(CN2CCCC(C(=O)c3cccc(Cl)c3)C2)cc1 (centres undefined)	i	i	i	i	i	42
